Data taken from ChEMBL document CHEMBL5030567, “Macrocyclic Inhibitors of HGF-Activating Serine Proteases Overcome Resistance to Receptor Tyrosine Kinase Inhibitors and Block Lung Cancer Progression” (J Med Chem, 2021).
pIC50: −log10 of the molar value. Converted amounts (≈) assume the structure as drawn. The source made the active and inactive calls. No cut-off for these calls is given here. Numbered stars: 1 amine (or outer) side, 2 acyl side, 3 side chain; on linkers, the order of the positions; unused ones are H or OH. Square brackets hold non-standard residues; d marks the D form. Peptide text beside a SMILES is read from it. X1 = N=C(N)NCCC[C@H](N[*:1])C(=O)c1nc2ccc(C(=O)[*:2])cc2s1

How the values were obtained:
[1] = system: EBC-1; experiment: Cytotoxicity against human EBC-1 cells assessed as reduction in cell viability preincubated with compound and pro-HGF for 24 hrs followed by JNJ-38877605 addition and measured after 48 hrs by CellTiter-Glo assay; type: functional, cell-based; details: time 72.0 hrs
Outline: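 EBC-1 cells pre-incubated 24 h with pro-HGF (100 ng/ml) with or without compound (1 µM), then given MET kinase inhibitor JNJ-38877605 (25 nM). Viability read by CellTiter-Glo after 48 h. Means±S.E.M., n=3; one-way ANOVA with Dunnett's test.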

[2] = Stability in mouse plasma assessed as half life; type: ADME, cell-free
[3] = target: T1, Hepatocyte growth factor activator serine protease (Homo sapiens) (UniProt Q04756); experiment: Inhibition of recombinant human HGFA serine protease domain mediated pro-HGF activation preincubated for 30 mins followed by pro-HGF addition and measured after 1 hr by immunoblotting analysis
T1 sequence (whole entry): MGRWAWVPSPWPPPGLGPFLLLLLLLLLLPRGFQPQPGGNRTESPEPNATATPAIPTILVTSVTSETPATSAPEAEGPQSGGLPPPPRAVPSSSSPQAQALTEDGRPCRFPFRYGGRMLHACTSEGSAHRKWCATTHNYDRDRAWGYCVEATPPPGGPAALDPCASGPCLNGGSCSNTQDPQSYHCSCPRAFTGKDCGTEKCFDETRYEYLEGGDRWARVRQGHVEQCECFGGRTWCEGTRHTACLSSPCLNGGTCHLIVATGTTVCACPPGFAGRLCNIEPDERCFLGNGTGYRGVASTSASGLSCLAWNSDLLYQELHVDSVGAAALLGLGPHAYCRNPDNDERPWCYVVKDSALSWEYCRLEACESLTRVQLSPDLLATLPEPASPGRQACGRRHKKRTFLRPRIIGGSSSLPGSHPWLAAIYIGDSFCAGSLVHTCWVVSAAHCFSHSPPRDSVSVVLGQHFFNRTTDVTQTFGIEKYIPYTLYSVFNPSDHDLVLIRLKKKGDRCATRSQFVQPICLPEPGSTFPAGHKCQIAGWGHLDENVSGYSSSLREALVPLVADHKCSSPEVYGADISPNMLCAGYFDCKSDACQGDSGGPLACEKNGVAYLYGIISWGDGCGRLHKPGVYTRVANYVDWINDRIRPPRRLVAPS
Outline: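 Recombinant pro-HGF (10 ng) incubated one hour with matriptase (1 nM), hepsin (10 nM) or HGFA (5 nM), with or without inhibitor. Processing detected by immunoblot with a polyclonal antibody recognizing pro-HGF and the HGF alpha and beta chains; active HGF served as positive control.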

[4] = Half life in mouse plasma at 20 mg/kg, ip; type: ADME, organism-based; details: in vivo, 20 mg/kg
[5] = system: HCC827; experiment: Cytotoxicity against human HCC827 cells assessed as reduction in cell viability at 0.1 to 1 uM after 72 hrs in presence of pro-HGF by crystal violet staining based assay; details: dose 0.1-1 µM
[6] = Solubility of compound at pH 7.4; type: physicochemical; details: buffer
[7] = system: HCC827; experiment: Cytotoxicity against human HCC827 cells assessed as reduction in cell viability at 0.1 to 1 uM after 72 hrs by crystal violet staining based assay; details: dose 0.1-1 µM
[8] = system: NCI-H596; experiment: Antitumor activity against human NCI-H596 cells xenografted in hHGF knock in NSG mouse assessed as tumor growth inhibition at 50 mg/kg, ip administered daily for 25 days; type: functional, organism-based; details: time 25.0 day
[9] = Toxicity in hHGF knock in NSG mouse xenografted with human NCI-H596 cells at 50 mg/kg, ip administered daily for 25 days; type: organism-based; details: in vivo, 600 h, time 25 day
[10] = Plasma protein binding in mouse assessed as unbound fraction; type: ADME, cell-free
[11] = system: HCC827; experiment: Inhibition of pro-HGF stimulated wound healing in human HCC827 cells preincubated for 30 mins followed by pro-HGF stimulation and measured after 24 hrs by crystal violet staining based assay; type: functional, cell-based
Outline: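 HCC827 monolayers grown to confluence, serum-starved overnight, then scratched. Cells were pre-incubated 30 min with inhibitor (10 µM) and stimulated with HGF or pro-HGF for 24 h. Wells stained with crystal violet to score closure. n=3; one-way ANOVA versus pro-HGF alone.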

[12] = Acute toxicity in NSG mouse at 20 to 100 mg/kg, ip administered for 7 days; type: organism-based; details: in vivo, dose 20-100 mg/kg, time 7 day
[13] = Toxicity in NSG mouse at 100 mg/kg, ip administered daily for 7 days; type: organism-based; details: in vivo, time 7 day
[14] = Stability in human plasma assessed as half life; type: ADME, cell-free
[15] = target: T2, Suppressor of tumorigenicity 14 protein (Homo sapiens, UniProt Q9Y5Y6); experiment: Inhibition of recombinant human N-terminal met-His6-tagged matriptase catalytic domain (Gly596 to Val855 residues) expressed in Escherichia coli using Boc-QAR-AMC as substrate preincubated for 30 mins followed by substrate addition by fluorescence based assay
T2 sequence (Q9Y5Y6 whole entry): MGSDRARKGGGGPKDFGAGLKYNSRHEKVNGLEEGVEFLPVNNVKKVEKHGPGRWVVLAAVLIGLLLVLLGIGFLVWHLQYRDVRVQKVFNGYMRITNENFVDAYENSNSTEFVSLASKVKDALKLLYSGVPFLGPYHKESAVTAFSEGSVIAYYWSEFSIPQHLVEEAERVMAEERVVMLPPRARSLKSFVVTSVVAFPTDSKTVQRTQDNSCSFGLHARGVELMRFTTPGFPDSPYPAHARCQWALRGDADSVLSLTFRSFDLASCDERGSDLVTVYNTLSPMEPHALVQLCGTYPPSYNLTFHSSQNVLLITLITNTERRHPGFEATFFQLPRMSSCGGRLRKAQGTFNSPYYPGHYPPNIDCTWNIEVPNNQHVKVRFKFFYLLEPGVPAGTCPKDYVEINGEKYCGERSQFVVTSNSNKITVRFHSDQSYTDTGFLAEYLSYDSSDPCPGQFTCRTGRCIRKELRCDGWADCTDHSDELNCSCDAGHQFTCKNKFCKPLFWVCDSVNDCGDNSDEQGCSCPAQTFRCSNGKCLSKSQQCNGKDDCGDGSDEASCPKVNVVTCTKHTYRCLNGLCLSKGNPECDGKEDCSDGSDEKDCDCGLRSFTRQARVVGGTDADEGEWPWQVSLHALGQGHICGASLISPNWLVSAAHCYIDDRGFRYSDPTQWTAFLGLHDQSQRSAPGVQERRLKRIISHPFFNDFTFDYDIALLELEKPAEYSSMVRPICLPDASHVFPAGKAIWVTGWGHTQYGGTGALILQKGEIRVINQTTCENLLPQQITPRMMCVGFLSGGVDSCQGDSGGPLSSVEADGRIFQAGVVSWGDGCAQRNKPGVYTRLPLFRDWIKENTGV
Outline: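 Inhibitor in 11-point serial dilution (0-20 µM final, 2% DMSO) pre-incubated 30 min at room temperature with enzyme in TNC buffer (25 mM Tris, 150 mM NaCl, 5 mM CaCl2, 0.01% Triton X-100, pH 8). […] Hepsin activated beforehand 24 h at 37°C. Fluorescence ex 380/em 460 nm kinetic; four-parameter fit of velocities; mean of three experiments.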

CC(=O)N[C@@H](CO)C(=O)N[C@@H](CCCCN)C(=O)N[C@@H](CC(C)C)C(=O)N[C@@H](CCCNC(=N)N)C(=O)c1nc2ccc(C(=O)N[C@H](C(N)=O)C(C)C)cc2s1 (Ac-SKL[X1]V-NH2)
Activity [1]: Active
t1/2 [2]: 184 min
inhibition [3]: Active
t1/2 [4]: 2 h
Activity [5]: Active
solubility [6]: 200 µM (≈ 161 µg/mL)
Activity [7]: inactive
Activity [8]: Active
Activity [9]: Non-Toxic
fraction unbound [10]: 0.167
inhibition [11]: Active
Activity [12]: Non-Toxic
Activity [13]: Non-Toxic
t1/2 [14]: 140 min
pIC50 [15]: 7.68
